In ChEMBL document CHEMBL3822403, “Discovery, Optimization, and Biological Evaluation of Sulfonamidoacetamides as an Inducer of Axon Regeneration” (J Med Chem, 2016):
The source made the active and inactive calls. No cut-off for these calls is given here.

Key:
P19 [1] = experiment: Induction of neurite outgrowth in mouse P19 cells transfected with neuroD2 at 10 uM after 48 hrs by DAPI staining based confocal fluorescence image analyzer relative to control; assay type: functional
In short: (§1)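 P19 cells transfected with NeuroD2 cDNA, replated 12 h later at 8,000 cells/well in MEM, 5% FBS, 1 mM pyruvate, 2 mM glutamate; after 24 h compound exposure 48 h. βIII tubulin immunofluorescence with DAPI, four fields/well imaged at 10x, neurite outgrowth relative to DMSO-treated cells.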

Cerebral cortex neuron = experiment: Induction of neurite outgrowth in Sprague-Dawley rat primary cortical neurons at 1 to 10 uM after 48 hrs by DAPI staining based confocal fluorescence image analyzer; assay type: functional, cell-based
In short: (§2)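 E18 Sprague-Dawley rat hippocampus and cortex dissociated separately, seeded at 2,000 cells/well in Neurobasal/B27 with 2 mM glutamate; after 24 h treated 48 h. Fixed, stained anti-βIII tubulin with DAPI nuclei; four fields per well imaged at 10x, neurite total length per neuron; mean ± SD, n=3.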

Hippocampal neurone = experiment: Induction of neurite outgrowth in Sprague-Dawley rat primary hippocampal neurons after 48 hrs by DAPI staining based confocal fluorescence image analyzer; assay type: functional; in short: as §2
[2] = Metabolic stability in mouse liver S9 fraction assessed as compound remaining after 30 mins; assay type: ADME, subcellular; details: read-out: Stability
Rattus norvegicus = experiment: Induction of axonal outgrowth of RGC in Sprague-Dawley rat optic nerve injury model assessed as regeneration of 500 to 1500 um crushed optic nerves at 0.22 ug/eye administered intravitreously once in 4 days for 3 weeks by measuring optic nerve injury by GAP-43 expression based microscopy (reference value: 0.22 +/- 0.081); assay type: functional
P19 [3] = experiment: Induction of neurite outgrowth in mouse P19 cells transfected with neuroD2 at 10 to 20 uM after 48 hrs by DAPI staining based confocal fluorescence image analyzer relative to control; assay type: functional; in short: as §1
P19 [4] = experiment: Induction of neurite outgrowth in mouse P19 cells transfected with neuroD2 <1 uM after 48 hrs by DAPI staining based confocal fluorescence image analyzer relative to control; assay type: functional, cell-based; in short: as §1

| Structure (SMILES) | fold change (FC) (P19 [1]) | Activity (Cerebral cortex neuron) | Activity (Hippocampal neurone) | remaining at 0.5 h [2] | Activity (Rattus norvegicus) | fold change (FC) (P19 [3]) | Activity (P19 [4]) |
| --- | --- | --- | --- | --- | --- | --- | --- |
| COc1ccccc1N(CC(=O)Nc1cccnc1OC)S(=O)(=O)c1ccc(C)cc1 | 2.8 | Active | Active | – | – | – | – |
| COc1ccncc1NC(=O)CN(c1ccccc1OC)S(=O)(=O)c1ccc(C)cc1 | 4.2 | Active | Active | 61.2% | 0.7 | – | – |
| COc1ccccc1N(CC(=O)Nc1cccnc1OC(C)C)S(=O)(=O)c1ccc(C)cc1 | 2.3 | Active | Active | – | – | – | – |
| COC(=O)c1ccccc1NC(=O)CN(c1ccccc1OC)S(=O)(=O)c1ccc(C)cc1 | 3 | Active | Active | 0.3% | – | – | – |
| COc1ccc(OC)c(NC(=O)CN(Cc2ccc(C)cc2)c2ccccc2OC)c1 | – | – | Active | – | – | – | – |
| COc1ccc(OC)c(NC(=O)CN(c2ccccc2OC)S(=O)(=O)c2ccc(SC)cc2)c1 | 3.2 | Active | Active | – | – | – | – |
| COc1ccc(NC(=O)CN(c2ccccc2OC)S(=O)(=O)c2ccc(C)cc2)c(OC)c1 | 2.7 | Active | Active | – | – | – | – |
| COc1ccc(CCN(C)CCCC(C#N)(c2ccc(OC)c(OC)c2)C(C)C)cc1OC (stereo not drawn) [VERAPAMIL] | – | – | – | 23.1% | – | – | – |
| CCOc1ccccc1NC(=O)CN(c1ccccc1C)S(=O)(=O)c1ccc(C)cc1 | 2.6 | Active | Active | – | – | – | – |
| COc1ccncc1NC(=O)CN(c1ccccc1OC)S(=O)(=O)c1ccc(Br)cc1 | 3.7 | Active | Active | – | – | – | – |
| CCOc1ccccc1NC(=O)CN(c1cccc(OC)c1)S(=O)(=O)c1ccc(C)cc1 | 3.1 | Active | Active | – | – | – | – |
| COc1ccc(NC(=O)CN(c2ccccc2OC)S(=O)(=O)c2ccc(Cl)cc2)c(OC)c1 | 4.2 | Active | Active | 0.4% | – | – | – |
| CCOc1ccccc1CNC(=O)CN(c1ccccc1OC)S(=O)(=O)c1ccc(C)cc1 | – | – | Active | – | – | – | – |
| COc1ccccc1N(CC(=O)Nc1nccs1)S(=O)(=O)c1ccc(C)cc1 | – | – | Active | – | – | – | – |
| COc1ccc(OC)c(NC(=O)CN(c2ccccc2OC)S(=O)(=O)c2ccc(F)cc2)c1 | 2.5 | Active | Active | – | – | – | – |
| COc1ccccc1N(CC(=O)Nc1ccc2ncccc2c1)S(=O)(=O)c1ccc(C)cc1 | 1 | Active | Active | – | – | – | – |
| CCOc1ccccc1NC(=O)CN(c1ccccc1Cl)S(=O)(=O)c1ccc(C)cc1 | 2.6 | Active | Active | – | – | – | – |
| COc1ccc(S(=O)(=O)N(CC(=O)Nc2cc(OC)ccc2OC)c2ccccc2OC)cc1 | 2.3 | Active | Active | 0.4% | – | – | – |

| Structure (SMILES) | fold change (FC) (P19 [1]) | Activity (Cerebral cortex neuron) | Activity (Hippocampal neurone) | remaining at 0.5 h [2] | Activity (Rattus norvegicus) | fold change (FC) (P19 [3]) | Activity (P19 [4]) |
| --- | --- | --- | --- | --- | --- | --- | --- |
| CC(=O)Nc1ccc(O)cc1 [ACETAMINOPHEN] | – | – | – | 97.7% | – | – | – |
| COc1cccc(NC(=O)CN(c2ccccc2OC)S(=O)(=O)c2ccc(C)cc2)c1 | 1.8 | Active | Active | – | – | – | – |
| COc1ccccc1N(CC(=O)Nc1ncccc1OC)S(=O)(=O)c1ccc(C)cc1 | 1.6 | Active | Active | – | – | – | – |
| CCOc1ccccc1NC(=O)CN(c1ccccc1OC)S(=O)(=O)c1ccc(C)cc1 | – | Active | Active | 0.7% | – | 3.2 | inactive |
| COc1ccncc1NC(=O)CN(c1ccccc1OC)S(=O)(=O)c1ccc(SC)cc1 | 3.9 | Active | Active | – | – | – | – |
| COc1ccccc1N(CC(=O)Nc1cnc2ccccc2c1)S(=O)(=O)c1ccc(C)cc1 | 3.6 | Active | Active | – | – | – | – |
| COc1ccc(OC)c(NC(=O)CN(C(=O)c2ccc(Cl)cc2)c2ccccc2OC)c1 | 1 | – | Active | – | – | – | – |
| CCc1ccccc1NC(=O)CN(c1ccccc1OC)S(=O)(=O)c1ccc(C)cc1 | 0.8 | – | Active | – | – | – | – |
| CCOc1ccccc1NC(=O)CN(c1ccccc1)S(=O)(=O)c1ccc(C)cc1 | 2.5 | Active | Active | – | – | – | – |
| COc1ccc(OC)c(NC(=O)CN(c2ccccc2OC)S(=O)(=O)c2ccc(Br)cc2)c1 | 5 | Active | Active | – | – | – | – |
| CCOc1ccccc1NC(=O)CN(c1ccccc1F)S(=O)(=O)c1ccc(C)cc1 | 2.9 | Active | Active | – | – | – | – |
| COc1ccccc1N(CC(=O)Nc1ccccc1F)S(=O)(=O)c1ccc(C)cc1 | 2.1 | Active | Active | – | – | – | – |
| COc1ccccc1N(CC(=O)Nc1ccccc1)S(=O)(=O)c1ccc(C)cc1 | 2 | Active | Active | – | – | – | – |
| COc1ccccc1N(CC(=O)Nc1ccccc1Br)S(=O)(=O)c1ccc(C)cc1 | 2.1 | Active | Active | – | – | – | – |
| COc1ccccc1N(CC(=O)Nc1ncc[nH]1)S(=O)(=O)c1ccc(C)cc1 | – | – | Active | – | – | – | – |
| CCOc1ncccc1NC(=O)CN(c1ccccc1OC)S(=O)(=O)c1ccc(C)cc1 | 2.1 | Active | Active | – | – | – | – |
| COc1ccccc1N(CC(=O)Nc1cccc2ncccc12)S(=O)(=O)c1ccc(C)cc1 | 1.3 | Active | Active | – | – | – | – |
